Test results reported in publication PMC6263940 (Nature chemical biology, 2018).

How the values were obtained:
[1] = target: T1, ABHD12 (Mus musculus, UniProt Q99LR1); test: Ex vivo gel-based competitive ABPP; format: in vivo
T1 sequence (Q99LR1 1-398): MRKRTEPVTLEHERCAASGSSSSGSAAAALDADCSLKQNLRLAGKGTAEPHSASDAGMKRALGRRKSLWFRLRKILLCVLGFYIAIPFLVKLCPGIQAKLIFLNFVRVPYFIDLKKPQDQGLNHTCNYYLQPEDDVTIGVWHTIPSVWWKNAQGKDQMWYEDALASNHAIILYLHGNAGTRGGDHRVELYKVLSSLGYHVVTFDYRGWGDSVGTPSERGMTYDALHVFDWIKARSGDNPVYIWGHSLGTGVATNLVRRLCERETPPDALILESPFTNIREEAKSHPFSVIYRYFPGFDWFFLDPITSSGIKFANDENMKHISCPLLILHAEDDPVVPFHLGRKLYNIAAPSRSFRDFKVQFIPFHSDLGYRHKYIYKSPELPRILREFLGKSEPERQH

[2] = target: T2, ABHD12 (Homo sapiens, UniProt Q8N2K0); test: Gel-based competitive ABPP; format: cell-based; settings: 24 h treatment, JJH350 probe
T2 sequence (Q8N2K0 1-398): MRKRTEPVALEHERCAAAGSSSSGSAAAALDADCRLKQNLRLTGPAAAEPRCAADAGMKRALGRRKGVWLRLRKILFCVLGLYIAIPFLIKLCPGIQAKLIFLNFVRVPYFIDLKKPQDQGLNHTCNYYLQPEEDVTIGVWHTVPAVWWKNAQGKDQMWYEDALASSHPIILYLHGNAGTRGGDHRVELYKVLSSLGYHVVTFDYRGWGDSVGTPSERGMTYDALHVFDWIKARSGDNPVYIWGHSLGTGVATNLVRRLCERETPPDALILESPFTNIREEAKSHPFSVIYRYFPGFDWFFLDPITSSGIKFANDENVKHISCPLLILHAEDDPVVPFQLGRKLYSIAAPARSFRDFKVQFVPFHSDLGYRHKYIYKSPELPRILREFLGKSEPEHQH
Procedure, shortened: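 PBMCs collected from the gradient interface, red cells lysed (5 min, room temperature) and plated in DPBS at 2.26 × 10⁵ cells/cm²; adherent monocytes attach within 1–2 h. After in situ treatment, proteome (1 mg/mL) labelled with JJH350 (2 μM final, 45 min, 37 °C), clicked and run on gel. ABHD12 band intensity is normalised to the control sample (100%).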

FC(F)(F)Oc1ccc(Oc2ccnc(N3CCC(NC(=S)Nc4cccnc4)CC3)c2Cl)c(Cl)c1 [DO264, N-3-pyridyl-N’-(1-[3-chloro-4-{2-chloro-4-(trifluoromethoxy)phenoxy}pyridine-2-yl]piperidin-4-yl)thiourea]
brain ABHD12 activity at 48 h post-dosing ([1]; 30 mg/kg, i.p.): partial recovery | time post-treatment over which inhibition of brain ABHD12 activity was observed ([1]; 30 mg/kg, i.p.): 4 to 24 h | brain ABHD12 activity, ex vivo analysis with JJH350 probe ([1]; C57BL/6 mice, 30 and 60 mg/kg, i.p. (4 h or 24 h) or p.o. (4 h)): complete inhibition | inhibition of ABHD12 in peripheral tissues of mice ([1]; i.p., 30 mg/kg, 4 h, FP-Rh and JJH350 probes): selectively inhibited | ABHD12 activity in primary human macrophages [2]: inhibits ABHD12 activity
